Data as given in ChEMBL document CHEMBL1137627, “Hit generation and exploration: imidazo[4,5-b]pyridine derivatives as inhibitors of Aurora kinases” (Bioorg Med Chem Lett, 2007).
Activity calls are given as the source filed them. No cut-off for these calls is given here.

Experiments:
[1] = target: T1, Aurora kinase A (Homo sapiens) (UniProt O14965); test: Inhibition of aurora A kinase at 10 uM
T1 sequence (whole entry): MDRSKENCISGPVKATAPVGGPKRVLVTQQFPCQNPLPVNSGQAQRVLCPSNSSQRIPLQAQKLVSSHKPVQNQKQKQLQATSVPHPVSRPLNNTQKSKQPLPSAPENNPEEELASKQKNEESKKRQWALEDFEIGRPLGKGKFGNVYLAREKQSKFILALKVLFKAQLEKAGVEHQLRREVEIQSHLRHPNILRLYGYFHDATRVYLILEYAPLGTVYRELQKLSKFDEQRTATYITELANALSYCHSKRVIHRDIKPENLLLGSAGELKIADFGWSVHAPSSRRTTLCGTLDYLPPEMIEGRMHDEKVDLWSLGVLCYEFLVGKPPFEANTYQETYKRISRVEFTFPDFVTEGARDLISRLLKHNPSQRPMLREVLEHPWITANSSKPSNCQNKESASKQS
In short: (§1)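 Aurora-A kinase activity measured by Flashplate or Filterplate assay at 20 µM ATP. Samples run in triplicate and mean reported; some IC50 values are the mean of independent determinations.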

Aurora kinase A = target: T2, Aurora kinase A (Homo sapiens, UniProt O14965); test: Inhibition of aurora A kinase; in short: as §1
T2 sequence (O14965 whole entry): T1 sequence (whole entry)

[2] = Metabolic stability in mouse liver microsomes after 30 mins; assay type: ADME, Microsome; conditions: read-out: Stability
In short: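 Compound incubated 30 min with mouse liver microsomes. Percent of parent compound remaining was reported.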

Aurora kinase C = target: T3, Aurora kinase C (Homo sapiens, UniProt Q9UQB9); test: Inhibition of recombinant aurora C kinase
T3 sequence (Q9UQB9 whole entry): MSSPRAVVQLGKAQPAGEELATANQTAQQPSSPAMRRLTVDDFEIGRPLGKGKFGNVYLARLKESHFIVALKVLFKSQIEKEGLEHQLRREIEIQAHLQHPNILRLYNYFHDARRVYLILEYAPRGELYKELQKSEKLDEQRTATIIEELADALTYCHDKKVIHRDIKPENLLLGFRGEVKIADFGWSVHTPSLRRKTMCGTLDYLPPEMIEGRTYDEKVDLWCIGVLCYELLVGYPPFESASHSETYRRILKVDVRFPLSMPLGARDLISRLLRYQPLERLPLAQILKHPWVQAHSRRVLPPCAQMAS
In short: (§2)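 Purified recombinant Aurora kinase; IC50 determined by either a Flashplate or a Filterplate assay, with ATP in the assay at 20.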

Aurora kinase B = Aurora kinase B (Homo sapiens, UniProt Q96GD4); test: Inhibition of recombinant aurora B kinase; in short: as §2
HeLa = test: Antiproliferative activity against HeLa cells; assay type: functional; conditions: Homo sapiens
Cytochrome P450 1A2 = target: T4, Cytochrome P450 1A2 (Homo sapiens, UniProt P05177); test: Inhibition of human CYP1A2 after 10 mins; assay type: ADME
T4 sequence (P05177 whole entry): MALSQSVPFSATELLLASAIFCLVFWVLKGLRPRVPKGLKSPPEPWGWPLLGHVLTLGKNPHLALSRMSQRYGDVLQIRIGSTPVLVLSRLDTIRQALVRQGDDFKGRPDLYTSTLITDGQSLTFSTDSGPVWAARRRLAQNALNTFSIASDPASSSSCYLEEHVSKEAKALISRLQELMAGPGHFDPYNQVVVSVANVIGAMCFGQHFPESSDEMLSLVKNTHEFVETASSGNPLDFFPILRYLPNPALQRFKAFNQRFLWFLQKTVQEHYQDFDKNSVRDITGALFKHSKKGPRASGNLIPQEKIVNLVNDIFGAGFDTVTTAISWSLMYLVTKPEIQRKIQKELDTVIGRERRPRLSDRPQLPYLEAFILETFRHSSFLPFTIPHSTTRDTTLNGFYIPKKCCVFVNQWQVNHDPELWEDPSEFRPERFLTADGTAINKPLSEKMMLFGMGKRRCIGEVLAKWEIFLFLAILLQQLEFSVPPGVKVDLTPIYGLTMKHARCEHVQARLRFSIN
In short: (§3)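 Inhibition of CYP isozymes assayed in pooled human liver microsomes from 50 individuals. Microsomal protein 0.5 mg/ml, 10 min incubation. Mephenytoin served as the CYP2C19 substrate. Metabolites were detected by LC–MS–MS with positive electrospray ionisation.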

Cytochrome P450 2C9 = Cytochrome P450 2C9 (Homo sapiens, UniProt P11712); test: Inhibition of human CYP2C9 after 10 mins; assay type: ADME; in short: as §3
Cytochrome P450 2C19 = Cytochrome P450 2C19 (Homo sapiens, UniProt P33261); test: Inhibition of human CYP2C19 after 10 mins; assay type: ADME; in short: as §3
Cytochrome P450 2D6 = Cytochrome P450 2D6 (Homo sapiens, UniProt P10635); test: Inhibition of human CYP2D6 after 10 mins; assay type: ADME; in short: as §3
Cytochrome P450 2A6 = target: T5, Cytochrome P450 2A6 (Homo sapiens, UniProt P11509); test: Inhibition of human CYP2A6 after 10 mins; assay type: ADME; in short: as §3
T5 sequence (P11509 whole entry): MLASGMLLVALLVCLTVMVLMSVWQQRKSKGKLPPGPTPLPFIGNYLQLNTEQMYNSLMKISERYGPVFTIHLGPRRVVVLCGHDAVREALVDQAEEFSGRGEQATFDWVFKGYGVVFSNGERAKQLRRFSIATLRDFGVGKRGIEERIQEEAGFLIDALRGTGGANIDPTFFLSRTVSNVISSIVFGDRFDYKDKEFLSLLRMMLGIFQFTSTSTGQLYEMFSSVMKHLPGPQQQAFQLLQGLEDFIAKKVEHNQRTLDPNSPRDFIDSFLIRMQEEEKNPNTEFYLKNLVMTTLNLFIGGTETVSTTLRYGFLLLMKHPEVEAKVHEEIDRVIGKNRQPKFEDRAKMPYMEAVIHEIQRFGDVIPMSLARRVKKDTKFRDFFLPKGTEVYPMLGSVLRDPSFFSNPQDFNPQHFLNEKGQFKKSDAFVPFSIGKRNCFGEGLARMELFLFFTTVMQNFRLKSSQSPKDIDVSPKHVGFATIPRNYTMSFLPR

HCT-116 = test: Antiproliferative activity against HCT116 cells; assay type: functional; conditions: Homo sapiens
[3] = target: T1, Aurora kinase A (Homo sapiens); test: Inhibition of aurora A kinase at 100 uM; in short: as §1

Aurora kinase B, sequence (Q96GD4 whole entry): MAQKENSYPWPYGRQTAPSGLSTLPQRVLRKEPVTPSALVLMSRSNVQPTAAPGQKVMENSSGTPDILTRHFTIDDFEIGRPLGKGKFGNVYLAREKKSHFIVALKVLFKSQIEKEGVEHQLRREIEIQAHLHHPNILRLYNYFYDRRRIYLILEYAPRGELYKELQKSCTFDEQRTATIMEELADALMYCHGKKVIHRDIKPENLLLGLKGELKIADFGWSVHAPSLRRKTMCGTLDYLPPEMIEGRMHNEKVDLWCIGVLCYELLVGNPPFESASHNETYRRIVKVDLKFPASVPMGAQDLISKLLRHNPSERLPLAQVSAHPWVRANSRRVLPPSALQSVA
Cytochrome P450 2C9, sequence (P11712 whole entry): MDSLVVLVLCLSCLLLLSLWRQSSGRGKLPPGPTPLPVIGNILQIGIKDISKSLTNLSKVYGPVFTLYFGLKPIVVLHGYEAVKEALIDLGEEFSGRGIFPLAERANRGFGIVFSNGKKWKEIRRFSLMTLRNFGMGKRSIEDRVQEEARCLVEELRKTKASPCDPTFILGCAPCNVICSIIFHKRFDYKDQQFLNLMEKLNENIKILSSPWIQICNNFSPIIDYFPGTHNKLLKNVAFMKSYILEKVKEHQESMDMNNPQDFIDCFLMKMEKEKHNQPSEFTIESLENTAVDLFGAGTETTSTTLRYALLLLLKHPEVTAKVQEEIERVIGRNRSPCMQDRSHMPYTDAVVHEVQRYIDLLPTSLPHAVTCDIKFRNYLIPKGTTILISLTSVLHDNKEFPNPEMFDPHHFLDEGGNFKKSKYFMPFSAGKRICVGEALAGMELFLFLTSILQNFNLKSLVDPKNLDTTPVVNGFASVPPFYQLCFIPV
Cytochrome P450 2C19, sequence (P33261 whole entry): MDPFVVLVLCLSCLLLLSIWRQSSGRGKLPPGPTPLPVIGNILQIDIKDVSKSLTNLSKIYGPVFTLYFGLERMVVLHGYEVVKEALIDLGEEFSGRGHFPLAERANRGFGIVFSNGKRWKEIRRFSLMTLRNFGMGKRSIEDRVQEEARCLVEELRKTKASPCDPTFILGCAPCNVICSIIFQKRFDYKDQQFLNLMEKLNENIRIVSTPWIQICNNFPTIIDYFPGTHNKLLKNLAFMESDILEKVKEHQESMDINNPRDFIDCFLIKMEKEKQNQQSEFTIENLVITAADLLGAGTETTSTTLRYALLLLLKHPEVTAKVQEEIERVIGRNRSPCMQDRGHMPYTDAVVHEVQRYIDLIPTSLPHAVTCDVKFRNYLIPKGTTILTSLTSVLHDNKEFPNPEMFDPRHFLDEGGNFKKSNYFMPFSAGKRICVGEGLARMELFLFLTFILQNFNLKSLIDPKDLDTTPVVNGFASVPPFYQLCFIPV
Cytochrome P450 2D6, sequence (P10635 whole entry): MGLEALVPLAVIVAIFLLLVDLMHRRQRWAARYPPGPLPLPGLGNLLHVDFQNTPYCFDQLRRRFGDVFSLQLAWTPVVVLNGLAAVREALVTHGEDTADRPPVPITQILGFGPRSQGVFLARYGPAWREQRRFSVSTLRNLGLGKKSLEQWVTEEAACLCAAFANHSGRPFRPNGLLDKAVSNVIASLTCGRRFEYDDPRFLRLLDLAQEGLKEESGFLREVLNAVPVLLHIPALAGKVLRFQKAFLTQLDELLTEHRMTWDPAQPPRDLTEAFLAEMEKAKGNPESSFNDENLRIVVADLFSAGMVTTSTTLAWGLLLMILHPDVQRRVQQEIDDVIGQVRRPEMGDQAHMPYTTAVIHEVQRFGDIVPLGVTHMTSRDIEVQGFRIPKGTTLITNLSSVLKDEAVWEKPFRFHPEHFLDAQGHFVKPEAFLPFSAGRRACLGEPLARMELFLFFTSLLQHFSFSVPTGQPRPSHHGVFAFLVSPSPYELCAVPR

SMILES	IC50 (Aurora kinase A) [µM]	also measured
CN(C)c1ccc(-c2nc3cc(-c4cccc(O)c4)cnc3[nH]2)cc1		inhibition [1]: 31%
COc1cc2ncnc(N3CCN(CCc4ccccc4)CC3)c2cc1OC	76	
COc1ccc(-c2nc3ncccc3[nH]2)cc1	6.6	
COc1cc2ncnc(N3CCN(CCOc4ccccc4)CC3)c2cc1OC	35	
CN(C)c1ccc(-c2nc3cc(-c4cccs4)cnc3[nH]2)cc1		inhibition [1]: 34%
CN(C)c1cccc(-c2nc3cccnc3[nH]2)c1	10	
COc1cc2ncnc(N3CCN(CC(=O)Nc4nccs4)CC3)c2cc1OC	5.9	
N#Cc1ccc(-c2nc3cccnc3[nH]2)cc1		inhibition [1]: 38%
COc1ccccc1-c1nc2ccc[nH]c-2n1	29	
CN(C)c1ccc(-c2nc3c(N4CCN(CC(=O)Nc5nccs5)CC4)c(Cl)cnc3[nH]2)cc1		remaining at 0.5 h [2]: 75%; IC50 (Aurora kinase C): 0.227 µM; IC50 (Aurora kinase B): 0.198 µM; GI50 (HeLa): 0.2 µM; IC50 (Cytochrome P450 1A2): > 10 µM; IC50 (Cytochrome P450 2C9): 10 µM; IC50 (Cytochrome P450 2C19): > 10 µM; IC50 (Cytochrome P450 2D6): > 10 µM; IC50 (Cytochrome P450 2A6): > 10 µM; GI50 (HCT-116): 0.35 µM
Cc1cnc2[nH]c(-c3ccc(N(C)C)cc3)nc2c1	6.9	
c1cnc2nc(-c3ccc(N4CCCC4)cc3)[nH]c2c1	4.6	
CN(C)c1ccc(-c2nc3ccccc3[nH]2)cc1		inhibition [3]: 8%
CCn1c(-c2ccc(N(C)C)cc2)nc2cccnc21		inhibition [3]: 26%
CN(C)c1ccc(-c2nc3cc[nH]cc-3n2)cc1	12.5	inhibition [1]: 35%
CN(C)c1ccc(-c2nc3c(N4CCN(CC(=O)Nc5nccs5)CC4)ccnc3[nH]2)cc1	0.87	
COc1cc2ncnc(N3CCN(CCn4ccnc4)CC3)c2cc1OC		Activity [3]: inactive
COc1cc2ncnc(N3CCN(CC(=O)N(C)c4ccccc4)CC3)c2cc1OC	16.5	
CN(C)c1ccc(-c2nc3ncc(Br)cc3[nH]2)cc1	0.49	
c1cnc2nc(-c3ccc(C4CCCCN4)cc3)[nH]c2c1 (stereo not given)	4.4	

SMILES	IC50 (Aurora kinase A) [µM]	also measured
CN(C)c1ccc(-c2nc3cc(-c4ccc5c(c4)OCO5)cnc3[nH]2)cc1		inhibition [3]: 33%
COc1cc2ncnc(N3CCN(Cc4cccc5ccccc45)CC3)c2cc1OC	9.6	
COc1cc2ncnc(N3CCN(C(C)c4ccccc4)CC3)c2cc1OC (stereo not given)	25	
CN(C)c1ccc(-c2nc3cccnc3[nH]2)cc1	4.3	
CC(=O)c1cccc(-c2cnc3[nH]c(-c4ccc(N(C)C)cc4)nc3c2)c1	9	
COc1ccc(-c2cnc3nc(-c4ccc(N(C)C)cc4)[nH]c3c2)cc1	20	
COc1cc2ncnc(N3CCN(c4ncccn4)CC3)c2cc1OC		Activity [3]: inactive
CN(C)c1ccc(-c2nc3ncc(-c4cccc(O)c4)cc3[nH]2)cc1	18	
CN(C)c1ccc(-c2nc3c(Cl)ccnc3[nH]2)cc1	2.4	
CN(C)c1ccc(-c2nc3cc(-c4cccnc4)cnc3[nH]2)cc1		inhibition [1]: 28%
COc1cc2ncnc(N3CCN(CC(=O)N4CCCC4)CC3)c2cc1OC	98	
CN(C)c1ccccc1-c1nc2cccnc2[nH]1		inhibition [1]: 20%
COc1cccc(-c2nc3ncccc3[nH]2)c1	16	
COc1cc2ncnc(N3CCN(Cc4ccc(F)cc4)CC3)c2cc1OC	40	
CN(C)c1ccc(-c2nc3cc(C(F)(F)F)cnc3[nH]2)cc1	0.74	
Cc1ccnc2nc(-c3ccc(N(C)C)cc3)[nH]c12	7	
CN(C)c1ccc(-c2nc3ncc(Cl)c(Cl)c3[nH]2)cc1	0.25	
COc1cc2ncnc(N3CCN(c4cnccn4)CC3)c2cc1OC		Activity [3]: inactive
COc1cc2ncnc(N3CCN(CC(=O)OC(C)(C)C)CC3)c2cc1OC		Activity [3]: inactive
CN(C)c1ccc(-c2nc3cc(Cl)cnc3[nH]2)cc1	0.57	
